Assay results pooled from the literature.
CHEK2: Serine/threonine-protein kinase Chk2 (CHEK2, Homo sapiens, UniProt O96017)

SMILES	target	observed	mode	technique	tested at	endpoint	result
C[S+]([O-])c1ccc(-c2nc(-c3ccncc3)c(-c3ccc(F)cc3)[nH]2)cc1 (centres unmarked)	CHEK2	cell-free assay	–	–	0.5 µM	remaining signal	99.6%
C[C@H](c1ccc(F)cc1)N(Cc1cccc(C(=O)O)c1)C(=O)c1cnc2ccccc2c1	CHEK2	cell-free assay	–	competition with immobilised ligand	1 µM	remaining binding	91%
CC1(C)NC(=O)c2[nH]c3c(Cl)c(Cl)ccc3c2C1C#N (centres unmarked)	CHEK2	thermal stability	–	DSF	10 µM	ΔTm	-0.1 °C
CS(=O)(=O)N1CCCC(NC(=O)[C@H](CCC2CCCCC2)NC(=O)c2ccc(CNc3ncnc4c3nnn4-c3ccccc3)cc2)C1 (some centres unmarked)	CHEK2	cell-free assay	–	competition with immobilised ligand	0.1 µM	remaining binding	100%
Cn1c2c(c3ccc(Cl)c(Cl)c31)C(C#N)C1(CCOCC1)NC2=O (centres unmarked)	CHEK2	thermal stability	–	DSF	10 µM	ΔTm	-0.3 °C
CNC(=O)c1cc(Oc2ccc(NC(=O)Nc3ccc(Cl)c(C(F)(F)F)c3)cc2)ccn1	CHEK2	enzyme activity	inhibitor	–	10 µM	inhibition	6%
CN(C)CC#Cc1ccc(OCCCc2sc(N3CCc4cccc(C(=O)Nc5nc6ccccc6s5)c4C3)nc2C(=O)O)c(F)c1	CHEK2	cell-free assay	–	competition with immobilised ligand	1 µM	remaining binding	100%
Cc1ccc(Nc2nccc(N(C)c3ccc4c(C)n(C)nc4c3)n2)cc1S(N)(=O)=O	Serine/threonine-protein kinase Chk2 (CHEK2, Homo sapiens, UniProt O96017, R145W)	enzyme activity	inhibitor	–	10 µM	inhibition	28%
C#Cc1cccc(Nc2ncnc3cc(OCCOC)c(OCCOC)cc23)c1	CHEK2	cell-free assay	–	–	0.5 µM	remaining signal	100%
Cn1c2c(Cl)c(Cl)ccc2c2cc[nH]c(=O)c21	CHEK2	thermal stability	–	DSF	10 µM	ΔTm	0.2 °C
Nc1ncnc2occ(-c3ccc(NC(=O)Nc4cc(C(F)(F)F)ccc4F)cc3)c12	CHEK2	cell-free assay	inhibitor	–	20 µM	remaining signal	13%
Cc1cc(NC(=O)c2cccc3cc(-c4cccc5[nH]nc(N)c45)ccc23)ccc1F	CHEK2	enzyme activity	inhibitor	–	0.1 µM	activity vs control	102%
COc1cc(Nc2c(C#N)cnc3cc(OCCCN4CCN(C)CC4)c(OC)cc23)c(Cl)cc1Cl	CHEK2	cell-free assay	–	–	0.5 µM	remaining signal	21.7%
Cn1c2c(Cl)c(Cl)ccc2c2cn[nH]c(=O)c21	CHEK2	thermal stability	–	DSF	10 µM	ΔTm	-0.4 °C
O=C(Nc1cccnn1)N1CC(C/C=C/c2cncc(Oc3ccc(C(F)(F)F)cn3)n2)C1	CHEK2	cell-free assay	–	competition with immobilised ligand	1 µM	remaining binding	100%
Cn1c2c(c3ccc(Cl)c(Cl)c31)C(C#N)C(C)(C)NC2=O (centres unmarked)	CHEK2	thermal stability	–	DSF	10 µM	ΔTm	0.2 °C
CCCOc1ccc([C@H]2[C@H](C(=O)O)[C@@H](c3ccc4c(c3)OCO4)CN2CC(=O)Nc2c(CC)cccc2CC)cc1	CHEK2	cell-free assay	–	competition with immobilised ligand	1 µM	remaining binding	88%
Cc1ccc(NC(=O)c2ccc(CN3CCN(C)CC3)cc2)cc1Nc1nc(-c2cccnc2)cs1	CHEK2	cell-free assay	–	–	0.5 µM	remaining signal	101%
Cc1cnc(NC2CCOCC2)nc1-n1cnc(C(=O)NC(CN)c2cc(F)cc(Cl)c2)c1 (centres unmarked)	Serine/threonine-protein kinase Chk2 (CHEK2, Homo sapiens, UniProt O96017, I157T)	enzyme activity	inhibitor	radiometric	1 µM	remaining activity	82%
CN(C)C1CCN(CC#Cc2nn(C3CCCC3)c3nc(NCc4ccccc4)ncc23)C1 (centres unmarked)	CHEK2	enzyme activity	inhibitor	FRET	0.1 µM	inhibition	6%
CC(=O)N1CCC(c2ccc(C(=O)NC3=NCCN3)cc2C(F)(F)F)CC1	CHEK2	cell-free assay	–	competition with immobilised ligand	1 µM	remaining binding	100%
Cn1c2c(c3ccccc31)C(C#N)C(C)(C)NC2=O (centres unmarked)	CHEK2	thermal stability	–	DSF	10 µM	ΔTm	0.8 °C
CCCCN(CCCC)C(=O)CN1C[C@H](c2cc(OC)c3c(c2)OCO3)[C@@H](C(=O)O)[C@@H]1CC(C)(C)CCC	CHEK2	cell-free assay	–	competition with immobilised ligand	1 µM	remaining binding	100%
O=C1NC(=O)c2cc(Nc3ccc(F)cc3)c(Nc3ccc(F)cc3)cc21	CHEK2	cell-free assay	–	–	0.5 µM	remaining signal	94.3%
O=C(N1CCS(=O)(=O)CC1)N1C[C@H](c2ccc(OC(F)(F)F)cc2)C[C@H](c2nc(C3CC3)no2)C1	CHEK2	cell-free assay	–	competition with immobilised ligand	1 µM	remaining binding	100%
Cn1c2c(c3ccc(Cl)c(Cl)c31)C(C#N)C1(CCCC1)NC2=O (centres unmarked)	CHEK2	thermal stability	–	DSF	10 µM	ΔTm	0 °C
